Measurements as given in the RNAGym collection of RNA variant scans (doi:10.1002/anie.201605470).

B1: Osa-1-4 twister ribozyme (parent)
chain: CCGCCUAACACUGCCAAUGCCGGUCCCAAGCCCGGAUAAAAGUGGAGGGGGCGG

Variants of: B1
Assay: self-cleavage, relative activity (ratio to wild type); higher = more cleavage; co-transcriptional
Outline: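 Relative activity is the fraction cleaved divided by that of the wild-type ribozyme. The library came from a DNA template for a 54-nucleotide Oryza sativa twister ribozyme, doped at the 48 positions downstream of the cleavage site with 97 % wild-type base and 1 % of each other base. After 2 h of in vitro transcription at 37 °C with co-transcriptional self-cleavage, the RNA was reverse-transcribed with a template-switching oligonucleotide, amplified by PCR and deep-sequenced, and reads with or without upstream sequence gave the cleavage status.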

Variant | self-cleavage
CCGCCUUACACUGCCAAUGCCGGUCCCAAGUCCGGAUAAAAGUGGAGGGGGCGG [A7U C31U] | 0.05
CCGCCUUACACUGCCAAUGCCGGUCCCAAGGCCGGAUAAAAGUGGAGGGGGCGG [A7U C31G] | 0.06
CCGCCUUACACUGCCAAUGCCGGUCCCAAGACCGGAUAAAAGUGGAGGGGGCGG [A7U C31A] | 0.01
CCGCCUUACACUGCCAAUGCCGGGCCCAAGCCCGGAUAAAAGUGGAGGGGGCGG [A7U U24G] | 0.02
CCGCCUUACACUGCCAAUGCCGGACCCAAGCCCGGAUAAAAGUGGAGGGGGCGG [A7U U24A] | 0.06
CCGCCUUACACUGCCAAUGCCGGCCCCAAGCCCGGAUAAAAGUGGAGGGGGCGG [A7U U24C] | 0.04
CCGCCUACGACUGCCAAUGCCGGUCCCAAGCCCGGAUAAAAGUGGAGGGGGCGG [A8C C9G] | 0.05
CCGCCUACUACUGCCAAUGCCGGUCCCAAGCCCGGAUAAAAGUGGAGGGGGCGG [A8C C9U] | 0.01
CCGCCUACAACUGCCAAUGCCGGUCCCAAGCCCGGAUAAAAGUGGAGGGGGCGG [A8C C9A] | 0.1
CCGCCUACCACUGGCAAUGCCGGUCCCAAGCCCGGAUAAAAGUGGAGGGGGCGG [A8C C14G] | 0.03
CCGCCUACCACUGUCAAUGCCGGUCCCAAGCCCGGAUAAAAGUGGAGGGGGCGG [A8C C14U] | 0.05
CCGCCUACCACUGACAAUGCCGGUCCCAAGCCCGGAUAAAAGUGGAGGGGGCGG [A8C C14A] | 0.04
CCGCCUUACACUGCCAAUGCCGCUCCCAAGCCCGGAUAAAAGUGGAGGGGGCGG [A7U G23C] | 0.03
CCGCCUUACACUGCCAAUGCCGAUCCCAAGCCCGGAUAAAAGUGGAGGGGGCGG [A7U G23A] | 0.06
CCGCCUUACACUGCCAAUGCCGUUCCCAAGCCCGGAUAAAAGUGGAGGGGGCGG [A7U G23U] | 0.03
CCGCCUUACACUCCCAAUGCCGGUCCCAAGCCCGGAUAAAAGUGGAGGGGGCGG [A7U G13C] | 0.02
CCGCCUUACACUACCAAUGCCGGUCCCAAGCCCGGAUAAAAGUGGAGGGGGCGG [A7U G13A] | 0.04
CCGCCUUACACUUCCAAUGCCGGUCCCAAGCCCGGAUAAAAGUGGAGGGGGCGG [A7U G13U] | 0.06
CCGCCUUACACUGCCAAUGCCGGUCCCAAGCCCGGAUAAAAGUGGAGGGGGAGG [A7U C52A] | 0.12
CCGCCUUACACUGCCAAUGCCGGUCCCAAGCCCGGAUAAAAGUGGAGGGGGGGG [A7U C52G] | 0.12
CCGCCUUACACUGCCAAUGCCGGUCCCAAGCCCGGAUAAAAGUGGAGGGGGUGG [A7U C52U] | 0.1
CCGCCUACCAUUGCCAAUGCCGGUCCCAAGCCCGGAUAAAAGUGGAGGGGGCGG [A8C C11U] | 0.09
CCGCCUACCAAUGCCAAUGCCGGUCCCAAGCCCGGAUAAAAGUGGAGGGGGCGG [A8C C11A] | 0.1
CCGCCUACCAGUGCCAAUGCCGGUCCCAAGCCCGGAUAAAAGUGGAGGGGGCGG [A8C C11G] | 0.06
CCGCCUUACACUGCCAAUGCCGGUCCCAAGCCCGGAUAAAAGUGAAGGGGGCGG [A7U G45A] | 0.05

Variant | self-cleavage
CCGCCUUACACUGCCAAUGCCGGUCCCAAGCCCGGAUAAAAGUGCAGGGGGCGG [A7U G45C] | 0.04
CCGCCUUACACUGCCAAUGCCGGUCCCAAGCCCGGAUAAAAGUGUAGGGGGCGG [A7U G45U] | 0.02
CCGCCUUACACUGCCAAUGCCGGUCCCAAGCCCGGAUAAAAUUGGAGGGGGCGG [A7U G42U] | 0.03
CCGCCUUACACUGCCAAUGCCGGUCCCAAGCCCGGAUAAAACUGGAGGGGGCGG [A7U G42C] | 0.05
CCGCCUUACACUGCCAAUGCCGGUCCCAAGCCCGGAUAAAAAUGGAGGGGGCGG [A7U G42A] | 0.09
CCGCCUACCACUGCCAAUGCCGGUCCCAAGCCCGGAUAAAAGUGGAGGGGGCGG [A8C] | 0.07
CCGCCUUACACUGCCAAUGCCGGUCCCAAGCCCAGAUAAAAGUGGAGGGGGCGG [A7U G34A] | 0.08
CCGCCUUACACUGCCAAUGCCGGUCCCAAGCCCUGAUAAAAGUGGAGGGGGCGG [A7U G34U] | 0.07
CCGCCUUACACUGCCAAUGCCGGUCCCAAGCCCCGAUAAAAGUGGAGGGGGCGG [A7U G34C] | 0.1
CCGCCUUACACUGCCAAAGCCGGUCCCAAGCCCGGAUAAAAGUGGAGGGGGCGG [A7U U18A] | 0.11
CCGCCUUACACUGCCAACGCCGGUCCCAAGCCCGGAUAAAAGUGGAGGGGGCGG [A7U U18C] | 0.08
CCGCCUUACACUGCCAAGGCCGGUCCCAAGCCCGGAUAAAAGUGGAGGGGGCGG [A7U U18G] | 0.11
CCGCCUUACACUGCCAAUGCCGGUCCCAAGCCCGGAUAAAAGUGGAGGGCGCGG [A7U G50C] | 0.06
CCGCCUUACACUGCCAAUGCCGGUCCCAAGCCCGGAUAAAAGUGGAGGGUGCGG [A7U G50U] | 0.07
CCGCCUUACACUGCCAAUGCCGGUCCCAAGCCCGGAUAAAAGUGGAGGGAGCGG [A7U G50A] | 0.07
CCGCCUUACACUGCCAAUGCCGGUCUCAAGCCCGGAUAAAAGUGGAGGGGGCGG [A7U C26U] | 0.07
CCGCCUUACACUGCCAAUGCCGGUCGCAAGCCCGGAUAAAAGUGGAGGGGGCGG [A7U C26G] | 0.05
CCGCCUUACACUGCCAAUGCCGGUCACAAGCCCGGAUAAAAGUGGAGGGGGCGG [A7U C26A] | 0.02
CCGCCUUACACUGCCAAUGCCGGUCCCAAGCCCGGACAAAAGUGGAGGGGGCGG [A7U U37C] | 0.08
CCGCCUUACACUGCCAAUGCCGGUCCCAAGCCCGGAGAAAAGUGGAGGGGGCGG [A7U U37G] | 0.1
CCGCCUUACACUGCCAAUGCCGGUCCCAAGCCCGGAAAAAAGUGGAGGGGGCGG [A7U U37A] | 0.07
CCGCCUUACACUGCCAAUACCGGUCCCAAGCCCGGAUAAAAGUGGAGGGGGCGG [A7U G19A] | 0.06
CCGCCUUACACUGCCAAUUCCGGUCCCAAGCCCGGAUAAAAGUGGAGGGGGCGG [A7U G19U] | 0.1
CCGCCUUACACUGCCAAUCCCGGUCCCAAGCCCGGAUAAAAGUGGAGGGGGCGG [A7U G19C] | 0.03
